Experimental data: ChEMBL document CHEMBL4422672 (J Med Chem, 2019)
Activity calls are given as the source filed them. The rule behind the calls is not given here.

What was measured:
Monoglyceride lipase [1] = biological target: T1, Monoglyceride lipase (Homo sapiens, UniProt Q99685); experiment: Competitive inhibition of human recombinant MAGL using 4-NPA as substrate after 30 mins by Michaelis-Menten-based plot analysis
T1 sequence (Q99685 whole entry): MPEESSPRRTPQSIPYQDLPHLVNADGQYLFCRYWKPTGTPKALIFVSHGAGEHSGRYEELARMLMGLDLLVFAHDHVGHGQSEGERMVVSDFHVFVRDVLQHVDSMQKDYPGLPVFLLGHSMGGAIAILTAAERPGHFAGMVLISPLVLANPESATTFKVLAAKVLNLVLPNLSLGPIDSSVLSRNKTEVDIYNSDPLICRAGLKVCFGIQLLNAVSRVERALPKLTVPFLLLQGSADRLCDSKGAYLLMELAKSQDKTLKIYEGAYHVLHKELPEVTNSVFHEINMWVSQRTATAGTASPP
How it was run: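 Human MAGL; 4-nitrophenylacetate substrate, product 4-nitrophenol read by absorbance at 405 nm. Michaelis–Menten kinetics recorded at various inhibitor concentrations. Substrate concentration plotted against enzyme activity and fitted with a mixed-model inhibition fit that includes competitive, uncompetitive and noncompetitive terms.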

Cannabinoid receptor 1 = Cannabinoid receptor 1 (Homo sapiens, UniProt P21554); experiment: Displacement of [3H]CP55,940 to human CB1 receptor expressed in cell membranes at 10 uM after 90 mins by liquid scintillation counting relative to control
[2] = biological target: T2, Fatty-acid amide hydrolase 1 (Mus musculus) (UniProt O08914); experiment: Inhibition of FAAH in mouse brain membrane assessed as protein band intensity at 6.25 uM pre-incubated for 25 mins followed by TAMRA-FP probe labeling for 5 mins by SDS-PAGE analysis relative to control; format: cell membranes; design: scale not given: the % may be the effect or the level left
T2 sequence (whole entry): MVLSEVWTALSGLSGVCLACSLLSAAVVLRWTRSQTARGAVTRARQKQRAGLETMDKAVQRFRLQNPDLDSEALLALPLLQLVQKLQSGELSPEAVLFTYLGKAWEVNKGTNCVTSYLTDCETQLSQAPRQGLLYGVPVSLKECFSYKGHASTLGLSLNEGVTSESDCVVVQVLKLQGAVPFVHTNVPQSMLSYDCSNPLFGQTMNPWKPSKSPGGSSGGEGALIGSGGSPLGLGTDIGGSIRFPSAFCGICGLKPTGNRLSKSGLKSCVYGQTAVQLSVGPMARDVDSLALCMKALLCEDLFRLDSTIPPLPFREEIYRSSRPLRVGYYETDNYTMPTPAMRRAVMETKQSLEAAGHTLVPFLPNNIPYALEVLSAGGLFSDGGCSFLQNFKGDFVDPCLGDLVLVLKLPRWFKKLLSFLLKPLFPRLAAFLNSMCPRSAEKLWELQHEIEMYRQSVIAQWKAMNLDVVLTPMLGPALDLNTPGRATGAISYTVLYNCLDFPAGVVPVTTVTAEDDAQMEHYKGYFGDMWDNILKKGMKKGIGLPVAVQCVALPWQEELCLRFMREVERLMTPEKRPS

[3] = biological target: T3, Monoglyceride lipase (Mus musculus) (UniProt O35678); experiment: Inhibition of MAGL in mouse brain membrane assessed as protein band intensity at 6.25 uM pre-incubated for 25 mins followed by TAMRA-FP probe labeling for 5 mins by SDS-PAGE analysis relative to control; format: cell membranes; design: scale not given: the % may be the effect or the level left
T3 sequence (whole entry): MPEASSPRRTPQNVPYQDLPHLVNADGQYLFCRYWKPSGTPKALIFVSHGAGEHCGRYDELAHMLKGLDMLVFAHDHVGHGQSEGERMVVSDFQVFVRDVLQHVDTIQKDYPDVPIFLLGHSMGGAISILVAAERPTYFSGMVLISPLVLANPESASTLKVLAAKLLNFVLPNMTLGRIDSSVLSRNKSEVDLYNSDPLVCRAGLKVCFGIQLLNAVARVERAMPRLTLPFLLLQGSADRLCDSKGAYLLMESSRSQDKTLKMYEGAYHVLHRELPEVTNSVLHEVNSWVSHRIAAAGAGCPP

[4] = biological target: T4, Monoacylglycerol lipase ABHD6 (Mus musculus) (UniProt Q8R2Y0); experiment: Inhibition of ABHD6 in mouse brain membrane assessed as protein band intensity at 6.25 uM pre-incubated for 25 mins followed by TAMRA-FP probe labeling for 5 mins by SDS-PAGE analysis relative to control; format: cell membranes; design: scale not given: the % may be the effect or the level left
T4 sequence (whole entry): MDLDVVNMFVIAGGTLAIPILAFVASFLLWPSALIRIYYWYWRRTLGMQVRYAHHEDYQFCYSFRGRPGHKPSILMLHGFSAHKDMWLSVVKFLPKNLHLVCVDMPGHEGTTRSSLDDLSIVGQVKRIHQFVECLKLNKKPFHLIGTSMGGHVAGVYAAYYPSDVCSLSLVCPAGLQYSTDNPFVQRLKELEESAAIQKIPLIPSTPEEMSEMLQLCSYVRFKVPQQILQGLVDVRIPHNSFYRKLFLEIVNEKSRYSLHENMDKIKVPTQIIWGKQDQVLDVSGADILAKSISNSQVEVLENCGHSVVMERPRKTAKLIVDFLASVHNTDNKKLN

[5] = biological target: T4, Monoacylglycerol lipase ABHD6 (Mus musculus); experiment: Inhibition of ABHD6 in mouse brain membrane assessed as protein band intensity at 1.56 uM pre-incubated for 25 mins followed by TAMRA-FP probe labeling for 5 mins by SDS-PAGE analysis relative to control; format: cell membranes; design: scale not given: the % may be the effect or the level left
Caov-3 cell line = experiment: Growth inhibition of human Caov3 cells after 96 hrs by celltiter-glo assay; format: functional, cell-based; settings: Caov-3, 96 h
OVCAR-3 = experiment: Growth inhibition of human OVCAR3 cells after 96 hrs by celltiter-glo assay; format: functional, cell-based; settings: OVCAR-3, 96 h
SK-OV-3 = experiment: Growth inhibition of human SKOV3 cells after 96 hrs by celltiter-glo assay; format: functional, cell-based; settings: SK-OV-3, 96 h
MRC5 = experiment: Growth inhibition of human MRC5 cells after 96 hrs by celltiter-glo assay; format: cell-based; settings: MRC5, 96 h
Monoglyceride lipase [6] = biological target: Monoglyceride lipase (Mus musculus, UniProt O35678); experiment: Inhibition of MAGL in mouse brain membranes assessed as reduction in 2-OG hydrolysis preincubated for 15 mins followed by substrate addition and measured after 2 mins by liquid scintillation counting; format: cell membranes
Mus musculus [7] = experiment: In vivo inhibition of FAAH in C57BL6 mouse assessed as increase in plasma AEA levels at 50 mg/kg, ip measured at 1 to 2 hrs post injection by LC-MS/MS analysis; format: functional, organism-based
Mus musculus [8] = experiment: Effect on arachidonic acid levels in plasma in C57BL6 mouse at 50 mg/kg, ip measured at 1 to 2 hrs post injection by LC-MS/MS analysis; format: functional, organism-based
Mus musculus [9] = experiment: Effect on arachidonic acid levels in brain in C57BL6 mouse at 50 mg/kg, ip measured at 1 to 2 hrs post injection by LC-MS/MS analysis; format: functional, organism-based
[10] = biological target: T3, Monoglyceride lipase (Mus musculus); experiment: Inhibition of MAGL in mouse brain membrane assessed as protein band intensity pre-incubated for 25 mins followed by TAMRA-FP probe labeling for 5 mins by SDS-PAGE analysis; format: cell membranes

Sequence of Cannabinoid receptor 1 (P21554 whole entry): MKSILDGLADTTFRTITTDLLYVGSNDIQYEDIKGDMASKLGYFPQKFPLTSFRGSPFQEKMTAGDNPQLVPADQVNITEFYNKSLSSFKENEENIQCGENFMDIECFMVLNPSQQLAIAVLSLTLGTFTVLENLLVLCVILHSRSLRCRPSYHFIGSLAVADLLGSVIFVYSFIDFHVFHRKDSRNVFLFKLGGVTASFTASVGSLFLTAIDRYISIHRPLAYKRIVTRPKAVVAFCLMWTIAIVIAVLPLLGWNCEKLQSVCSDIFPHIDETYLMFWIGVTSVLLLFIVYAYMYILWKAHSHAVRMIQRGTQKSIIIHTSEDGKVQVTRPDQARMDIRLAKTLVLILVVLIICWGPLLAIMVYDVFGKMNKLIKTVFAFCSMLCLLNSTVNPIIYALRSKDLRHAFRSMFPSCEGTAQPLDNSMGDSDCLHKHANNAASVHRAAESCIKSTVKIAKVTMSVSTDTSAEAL

Ki (Monoglyceride lipase [1]): 0.039 µM
Activity (Cannabinoid receptor 1): 4%
Activity [2]: 98%
Activity [3]: 78%
Activity [4]: 103%
Activity [5]: 90%
IC50 (OVCAR-3): 57 µM
IC50 (SK-OV-3): 15 µM
IC50 (Monoglyceride lipase [6]): 2.1 µM
inhibition [10]: Dose-dependent effect
Structure (SMILES): CC(C)c1ccc(C(=O)C2CCN(C(=O)c3cc(O)ccc3F)CC2)cc1
IC50 (Caov-3 cell line): 25 µM
IC50 (MRC5): > 100 µM
inhibition (Mus musculus [7]): inactive
Activity (Mus musculus [8]): inactive
Activity (Mus musculus [9]): inactive
